B1: tRNA (parent)
chain: GUUCCGUUGGCGUAAUGGUAACGCGUCUCCCUCCUAAGGAGAAGACUGCGGGUUCGAGUCCCGUACGGAACG

Variants of: B1
Experiment: yeast fitness, log relative to wild type (ln ratio); higher = fitter; tRNA-Arg(CCU), competitive growth, 37 C, 1 M NaCl
How it was run: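 Variants were counted by 125 bp paired-end Illumina sequencing after pools of a combinatorial tRNA-Arg(CCU) library, held on a HIS3 centromeric plasmid in BY4742 lacking the chromosomal gene, grew ~6.5 generations (~26.5 h) in SC-HIS 1M NaCl at 37 °C. Each genotype's fitness is the natural log of its generations relative to the wild type's. Generations were OD-scaled log2 output/input frequencies, inverse-variance weighted over replicates.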

Point of comparison: G1A U2G A69G C71U, “yeast fitness (ln)” value -0.135. Against it:
- G1A G6U C27U A43C A69G C71U — lower, -0.557
- G1A U2C G6A C27U C46U C66U A69G A70G C71U — higher, -0.0405
- U2G G6U C27U C66U C71U — lower, -0.31
- U2C G6A C27U C46U C66U A69G C71U — lower, -0.271
- G1A G6U C27U A43C C46U C66U A69G A70U C71U — lower, -0.565
- G1A U2C G6U C27U C46U A69G A70U C71U — lower, -0.392
- C27U C46U — higher, -0.0139
- G1A U2G G6U C66A A69G A70G C71U — lower, -0.325
- G1A U2G G6U C27U C46U C66U A70G — lower, -0.437
- G6U C27U A43C C66A C71U — lower, -0.425
- U2G G6A C46U C66U A69G A70G C71U — lower, -0.188
- C66U A69G A70U C71U — lower, -0.339
- U2G A43C C66U A69G A70U C71U — lower, -0.468
- U2C G6U C27U C46U C66A A69G A70G C71U — higher, -0.0348
- G1A G6U C66A A69G A70U C71U — lower, -0.432
- U2C G6A C27U A43C C66U C71U — lower, -0.148
- U2G C27U A43C C66U A70G — lower, -0.257
- U2C G6U C66U A70G — higher, -0.0259
- G1A C27U A43C C46U C66A C71U — lower, -0.231
- U2G G6A C46U C66A A69G A70U C71U — lower, -0.382
- G6A C27U C66A A70U C71U — lower, -0.246
- G1A U2G C27U C66A A69G A70U — lower, -0.187
- C27U A43C C46U C66U A70U — higher, -0.109
- G1A U2G G6A A69G A70G — lower, -0.333
- G1A U2G G6U A43C C46U A70U C71U — lower, -0.226
- U2G C66A A70U — lower, -0.157
- C27U C46U C66A A70U C71U — higher, -0.13
- U2C G6A C46U C66U A69G A70G C71U — higher, -0.00401
- G1A G6U C46U A69G A70U C71U — lower, -0.321
- G6U C27U C46U C66U C71U — lower, -0.359
- G6A C66U — higher, -0.0046
- G6U A43C A70G — lower, -0.296
- G1A G6U A69G A70G C71U — lower, -0.247
- U2G G6A C27U A43C C66U A70G — lower, -0.223
- G1A U2C G6A A69G A70U C71U — lower, -0.281
- U2G G6A A43C C46U C66U A69G A70U — higher, -0.0409
- G1A G6U C27U A43C A69G A70G C71U — lower, -0.34
- G6A C27U C66A C71U — lower, -0.168
- G1A C46U C66A A69G A70U — higher, -0.0801
- G1A U2C G6U A43C C46U C66A A69G A70U — higher, -0.0654
- G6U A43C A70U C71U — lower, -0.287
- G6U C27U C46U A69G A70U C71U — lower, -0.457
- U2C A43C C66U A69G A70U C71U — lower, -0.605
- U2G C66A A70U C71U — higher, -0.0556
- U2C A43C C46U A69G C71U — higher, -0.0944
- G1A U2G G6U C27U C46U C66A A70G C71U — lower, -0.239
- U2G G6U C27U C66U A70U C71U — lower, -0.343
- G1A G6U C27U A43C C71U — lower, -0.352
- G1A U2G G6U C27U A43C C46U A69G A70G — lower, -0.192
- G1A U2G G6U A43C C71U — lower, -0.307
- U2G G6U A43C A69G A70U C71U — lower, -0.433
- U2C G6U C27U A43C C46U A69G A70U — higher, -0.126
- G1A U2G G6A A69G C71U — lower, -0.244
- G6U A43C C46U — lower, -0.193
- U2G G6U C27U A43C C46U C66A A69G A70U C71U — lower, -0.386
- U2G G6A C46U C71U — lower, -0.149
- G6A C27U C46U A69G A70U — lower, -0.257
- G1A G6A A43C — lower, -0.204
- G1A U2G C46U C66U A69G A70G C71U — lower, -0.195
- G1A U2C A43C C46U C66A A70U C71U — higher, -0.134
- U2G G6A C27U A43C A70G C71U — lower, -0.221
- U2G G6U C27U C46U A69G A70G C71U — lower, -0.268
- G1A U2C A43C C71U — lower, -0.185
- C66A — higher, -0.00943
- G1A U2C G6U A70U C71U — lower, -0.158
- U2C G6U A43C A70U — higher, -0.118
- G1A G6A A43C C46U A70G C71U — lower, -0.214
- G6U A43C C66A A69G A70G C71U — lower, -0.299
- G1A G6U A43C A70G — lower, -0.21
- U2C G6A C27U C46U C66U — lower, -0.136
- U2C A70G C71U — higher, -0.013
- G6U C46U C66U A70G — lower, -0.153
- U2C C27U A43C A69G C71U — lower, -0.144
- G1A U2G C66U A70U — higher, -0.131
- G6A A43C C66U C71U — lower, -0.335
- U2C A69G A70U — higher, -0.117
- G6A — higher, -0.0301
- G1A U2G G6A C27U C46U C66U A69G C71U — lower, -0.332
- G6A C27U A43C C66U A70G — lower, -0.426
- G1A U2C G6U C46U A70U — higher, -0.0682
- G1A A43C C46U A70G C71U — higher, -0.032
- U2C G6U C27U A69G C71U — lower, -0.22
